In ChEMBL document CHEMBL2407075, “Sulphonamido-quinoxalines: search for anticancer agent” (Eur J Med Chem, 2013):

Columns and labels:
Assay type in all cases: functional
[1] = tested on: SW-620; assay: Growth inhibition of human SW620 cells assessed as cell growth at 10^-7 M after 48 hrs by sulforhodamine B assay; settings: SW-620, 48 h, read-out: Activity
[2] = tested on: KM12; assay: Growth inhibition of human KM12 cells after 48 hrs by sulforhodamine B assay; settings: KM12, 48 h; for CC50: read-out: LC50 (the source's name)
Outline: (§1)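 Adherent cells in RPMI 1640 with 5% FBS and 2 mM L-glutamine were plated at 5000–40,000 cells/well and grown 24 h. Five concentrations (0.01–100 µM, DMSO stock) were added for 48 h at 37 °C. Cells were fixed with cold TCA (10% final) and stained with SRB, read at 515 nm. GI50 came from log concentration–growth curves against time-zero and control plates.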

[3] = tested on: UACC-257; assay: Growth inhibition of human UACC257 cells assessed as cell growth at 10^-7 M after 48 hrs by sulforhodamine B assay; settings: UACC-257, 48 h, read-out: Activity
[4] = tested on: UACC-257; assay: Growth inhibition of human UACC257 cells after 48 hrs by sulforhodamine B assay; settings: UACC-257, 48 h, read-out: LC50 (the source's name)
Outline: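 NCI-60 screen. Cells grown in RPMI 1640 with 5% FBS and 2 mM L-glutamine, plated at 5000–40,000 cells/well and preincubated 24 h at 37 °C, 5% CO2. A time-zero plate is TCA-fixed at drug addition. DMSO stocks diluted in medium; five concentrations (0.01, 0.1, 1, 10, 100 µM). Exposure 48 h, then cold TCA fixation and 0.4% SRB staining, absorbance at 515 nm. GI50 is taken from the growth-percentage curve relative to time zero and control.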

[5] = tested on: NCI-H522; assay: Growth inhibition of human NCI-H522 cells assessed as cell growth at 10^-8 M after 48 hrs by sulforhodamine B assay; settings: NCI-H522, 48 h, read-out: Activity
[6] = tested on: MCF7; assay: Growth inhibition of human MCF7 cells assessed as cell growth at 10^-6 M after 48 hrs by sulforhodamine B assay; settings: MCF7, 48 h, read-out: Activity
[7] = Growth inhibition of human EKVX cells after 48 hrs by sulforhodamine B assay; settings: for CC50: read-out: LC50 (the source's name); outline: as §1
[8] = tested on: SF-268; assay: Growth inhibition of human SF268 cells assessed as cell growth at 10^-7 M after 48 hrs by sulforhodamine B assay; settings: SF-268, 48 h, read-out: Activity
[9] = tested on: OVCAR-3; assay: Growth inhibition of human OVCAR3 cells assessed as cell growth at 10^-5 M after 48 hrs by sulforhodamine B assay; settings: OVCAR-3, 48 h, read-out: Activity
[10] = tested on: A498; assay: Growth inhibition of human A498 cells assessed as cell growth at 10^-7 M after 48 hrs by sulforhodamine B assay; settings: A498, 48 h, read-out: Activity
Outline: (§2)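 Five-dose NCI-60 run (0.01, 0.1, 1, 10 and 100 µM, as 10-fold dilutions from a DMSO stock made at 400× the top final level). Cells were grown in RPMI 1640 with 5% FBS and 2 mM glutamine and plated for 24 h. They were then exposed for 48 h at 37 °C and 5% CO2. TCA fixation was followed by SRB staining with A515 read-out. Percent growth was taken relative to time-zero and control plates.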

[11] = tested on: SK-MEL-28; assay: Growth inhibition of human SK-MEL-28 cells assessed as cell growth at 10^-4 M after 48 hrs by sulforhodamine B assay; settings: SK-MEL-28, 48 h, read-out: Activity
[12] = tested on: PC-3; assay: Growth inhibition of human PC3 cells assessed as cell growth at 10^-8 M after 48 hrs by sulforhodamine B assay; settings: PC-3, 48 h, read-out: Activity
[13] = tested on: HOP-92; assay: Growth inhibition of human HOP92 cells assessed as cell growth at 10^-5 M after 48 hrs by sulforhodamine B assay; settings: HOP-92, 48 h, read-out: Activity
Outline: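 Five-dose screen at NCI. Cells in RPMI 1640 with 5% FBS and 2 mM L-glutamine, seeded at 5000–40,000 cells/well and grown 24 h at 37 °C, 5% CO2 before dosing, with time-zero plates TCA-fixed. Drug diluted from DMSO stock to 0.01, 0.1, 1, 10 and 100 µM final, 48 h. Cells fixed with cold TCA (10% final), stained with 0.4% SRB and read at 515 nm. Percent growth from Tz, control and test absorbances; GI50, TGI and LC50 from dose-response curves.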

[14] = tested on: SK-OV-3; assay: Growth inhibition of human SKOV3 cells assessed as cell growth at 10^-5 M after 48 hrs by sulforhodamine B assay; settings: SK-OV-3, 48 h, read-out: Activity
[15] = tested on: SNB-75; assay: Growth inhibition of human SNB75 cells assessed as cell growth at 10^-8 M after 48 hrs by sulforhodamine B assay; settings: SNB-75, 48 h, read-out: Activity
[16] = tested on: NCI-H226; assay: Growth inhibition of human NCI-H226 cells assessed as cell growth at 10^-4 M after 48 hrs by sulforhodamine B assay; settings: NCI-H226, 48 h, read-out: Activity
[17] = tested on: NCI-H23; assay: Growth inhibition of human NCI-H23 cells assessed as cell growth at 10^-8 M after 48 hrs by sulforhodamine B assay; settings: NCI-H23, 48 h, read-out: Activity
[18] = tested on: OVCAR-8; assay: Growth inhibition of human OVCAR8 cells assessed as cell growth at 10^-7 M after 48 hrs by sulforhodamine B assay; settings: OVCAR-8, 48 h, read-out: Activity
[19] = tested on: NCI-H23; assay: Growth inhibition of human NCI-H23 cells assessed as cell growth at 10^-4 M after 48 hrs by sulforhodamine B assay; settings: NCI-H23, 48 h, read-out: Activity
[20] = tested on: HOP-92; assay: Growth inhibition of human HOP92 cells after 48 hrs by sulforhodamine B assay; settings: HOP-92, 48 h; for CC50: read-out: LC50 (the source's name); outline: as §1
[21] = tested on: ACHN; assay: Growth inhibition of human ACHN cells assessed as cell growth at 10^-4 M after 48 hrs by sulforhodamine B assay; settings: read-out: Activity; outline: as §2
[22] = tested on: NCI-H460; assay: Growth inhibition of human NCI-H460 cells assessed as cell growth at 10^-8 M after 48 hrs by sulforhodamine B assay; settings: NCI-H460, 48 h, read-out: Activity
[23] = tested on: 786-0; assay: Growth inhibition of human 786-0 cells assessed as cell growth at 10^-8 M after 48 hrs by sulforhodamine B assay; settings: 786-0, 48 h, read-out: Activity; outline: as §2
[24] = tested on: OVCAR-3; assay: Growth inhibition of human OVCAR3 cells assessed as cell growth at 10^-8 M after 48 hrs by sulforhodamine B assay; settings: OVCAR-3, 48 h, read-out: Activity
[25] = tested on: HL-60(TB); assay: Growth inhibition of human HL-60(TB) cells assessed as cell growth at 10^-8 M after 48 hrs by sulforhodamine B assay; settings: HL-60, 48 h, read-out: Activity
Outline: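 HL-60(TB) suspension cells were treated 48 h at 37 °C within the five-dose series (0.01–100 µM), fixed with 16% final TCA and SRB-stained, read at 515 nm. Percentage growth at each concentration = (Ti−Tz)/(C−Tz)×100, or (Ti−Tz)/Tz×100 when Ti<Tz, with time-zero (Tz) and untreated control (C) plates.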

Work on `O=S(=O)(Nc1ccc(Cl)cc1)c1ccc2nc(-c3ccccc3)c(-c3ccccc3)nc2c1` yielded a growth at 0.1 µM [1] of 91%, a TGI [2] greater than 100 µM and a CC50 [2] greater than 100 µM. The growth at 0.1 µM [3] was 99%, the CC50 [4] was greater than 100 µM and the growth at 0.01 µM [5] was 93%. It also gave a growth at 1 µM [6] of 93%, a CC50 [7] greater than 100 µM and a growth at 0.1 µM [8] of 98%. The growth at 10 µM [9] was -41%, the growth at 0.1 µM [10] was 76% and the growth at 100 µM [11] was 82%. It also gave a growth at 0.01 µM [12] of 90%, a growth at 10 µM [13] of -13% and a growth at 10 µM [14] of 14%. The growth at 0.01 µM [15] was 75%, the growth at 100 µM [16] was 73% and the growth at 0.01 µM [17] was 97%. It also gave a growth at 0.1 µM [18] of 101%, a growth at 100 µM [19] of 72% and a GI50 [20] of 2.03 µM. It also gave a CC50 [20] greater than 100 µM, a growth at 100 µM [21] of 76% and a growth at 0.01 µM [22] of 101%. For the same compound, the growth at 0.01 µM [23] was 97%, the growth at 0.01 µM [24] was 100% and the growth at 0.01 µM [25] was 97%.

`O=S(=O)(Nc1ccccn1)c1ccc2nc(-c3ccccc3)c(-c3ccccc3)nc2c1` gave a growth at 0.1 µM [1] of 102%, a TGI [2] greater than 100 µM and a CC50 [2] greater than 100 µM. For the same compound, the growth at 0.1 µM [3] was 103%, the CC50 [4] was greater than 100 µM and the growth at 0.01 µM [5] was 89%. It also gave a growth at 1 µM [6] of 87%, a GI50 [7] of 2.69 µM and a TGI [7] greater than 100 µM. It also gave a CC50 [7] greater than 100 µM, a growth at 0.1 µM [8] of 91% and a growth at 10 µM [9] of -32%. For the same compound, the growth at 0.1 µM [10] was 87%, the growth at 100 µM [11] was 82% and the growth at 0.01 µM [12] was 97%. For the same compound, the growth at 10 µM [13] was -18%, the growth at 10 µM [14] was 11% and the growth at 0.01 µM [15] was 85%. For the same compound, the growth at 100 µM [16] was 70%, the growth at 0.01 µM [17] was 95% and the growth at 0.1 µM [18] was 97%. For the same compound, the growth at 100 µM [19] was 42%, the GI50 [20] was 1.94 µM and the CC50 [20] was greater than 100 µM. It also gave a growth at 100 µM [21] of 62%, a growth at 0.01 µM [22] of 104% and a growth at 0.01 µM [23] of 100%. It also gave a growth at 0.01 µM [24] of 92% and a growth at 0.01 µM [25] of 98%.
